# Tested on: Mycobacterium tuberculosis
# Test: Antimycobacterial activity against Mycobacterium tuberculosis H37Rv ATCC 27294 after 21 to 28 days by twofold agar dilution method
# Format: functional
# Method in brief: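 Twofold agar dilution on Middlebrook 7H11 agar with 10% OADC enrichment, compounds at […]. Each well received 10 μL of H37Rv suspension at 1.5 x 10⁵ cfu/mL grown in 7H9 broth with 10% ADC, giving a final inoculum of 1.5 x 10³ per well. Incubated 21–28 days. MIC read as lowest concentration completely inhibiting visible growth.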
row,Compound,MIC [µg/mL]
1,CC(C)c1[nH]n(-c2ccc(Cl)cc2)c(=O)c1C(=O)c1ccc(Cl)cc1,32
2,Cc1[nH]n(-c2ccc(Br)cc2)c(=O)c1C(=O)c1ccc(Cl)cc1,4
3,O=C(c1ccc(Cl)cc1)c1c(-c2ccccc2)[nH]n(-c2ccccc2)c1=O,32
4,O=C(c1ccc(Cl)cc1)c1c(C(F)(F)F)[nH]n(-c2ccc(Cl)cc2)c1=O,> 64
5,Cc1[nH]n(-c2ccc(C(C)C)cc2)c(=O)c1C(=O)c1ccc(Cl)cc1,16
6,CC(C)c1[nH]n(-c2ccccc2)c(=O)c1C(=O)c1ccc(Cl)cc1,64
7,Cc1ccc(-n2[nH]c(-c3ccccc3)c(C(=O)c3ccc(Cl)cc3)c2=O)cc1,32
8,Cc1[nH]n(-c2ccc(F)cc2)c(=O)c1C(=O)c1ccc(Cl)cc1,12.5
9,Cc1[nH]n(-c2ccc(Cl)cc2)c(=O)c1C(=O)c1ccc(Cl)cc1,6.25
10,O=C(c1ccc(Cl)cc1)c1c(C(F)(F)F)[nH]n(-c2ccccc2)c1=O,> 64
11,CC(C)c1ccc(-n2[nH]c(-c3ccccc3)c(C(=O)c3ccc(Cl)cc3)c2=O)cc1,32
12,O=C(c1ccc(Cl)cc1)c1c(-c2ccccc2)[nH]n(-c2ccc(Cl)cc2)c1=O,16
13,Cc1ccc(-n2nc(C)c(C(=O)c3ccc(Cl)cc3)c2O)cc1,16
14,Cc1c(C(=O)c2ccc(Cl)cc2)c(=O)n(-c2ccc(Cl)cc2)n1Cc1ccc(F)cc1,32
15,Cc1c(C(=O)c2ccc(Cl)cc2)c(=O)n(-c2ccc(Cl)cc2)n1Cc1ccccc1,16
16,Cc1c(C(=O)c2ccc(Cl)cc2)c(=O)n(-c2ccccc2)n1C,> 100
17,Cc1c(C(=O)c2ccc(Cl)cc2)c(=O)n(-c2ccccc2)n1Cc1ccc(F)cc1,32
18,Cc1c(C(=O)c2ccc(Cl)cc2)c(=O)n(-c2ccc(Cl)cc2)n1Cc1ccc([N+](=O)[O-])cc1,32
19,Cc1c(C(=O)c2ccc(Cl)cc2)c(=O)n(-c2ccccc2)n1Cc1ccc([N+](=O)[O-])cc1,> 32
20,Cc1nn(-c2ccccc2)c(O)c1C(=O)c1ccc(Cl)cc1,6.25
21,Cc1c(C(=O)c2ccc(Cl)cc2)c(=O)n(-c2ccccc2)n1Cc1ccccc1,> 64
